The text below walks through data of ChEMBL document CHEMBL1221399, “Antitumor Agents. 282. 2'-(R)-O-acetylglaucarubinone, a quassinoid from Odyendyea gabonensis as a potential anti-breast and anti-ovarian cancer agent” (J Nat Prod, 2010).

≈ marks a conversion by molar mass, not a printed value. Calls of active or inactive are those of the source.

Test [1] is described as follows: Cytotoxicity against human KBVIN cells. Type of test: functional. The following applies: read-out: ED50 (the source's name). Put shortly:
(§1)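 Human tumour cell lines DU145, A549, KB and multidrug-resistant KB-VIN were exposed to the quassinoids, with paclitaxel as reference. ED50 was the mean concentration giving 50% effect under the defined assay condition, reported in µM.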

In a further test the test system is KB. The test is described as follows: Cytotoxicity against human KB cells. The following applies: read-out: ED50 (the source's name). Type of test: functional. Put shortly:
as §1

In a further test the test system is DU-145. Put plainly: Cytotoxicity against human DU145 cells. Type of test: functional. The following applies: read-out: ED50 (the source's name). The method in brief:
as §1

A further test relates to A549. Put plainly: Cytotoxicity against human A549 cells. Type of test: functional. To be noted: read-out: ED50 (the source's name). Put shortly: as §1
A short description of test [2]: Growth inhibition of human KBVIN cells at 10 ug/ml. Type of test: functional. The following applies: read-out: GI.
For test [3], the system named is Mus musculus. Put plainly: Reduction of mammary gland ductal branching in […]/p53-deficient C57BL/6/129/Sv mouse model at 0.1 mg/kg, ip daily for 7 days measured post last dose by immunohistochemistry. Type of test: functional. The method in brief: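 Three-month-old Brca1/p53 conditional mutant mice (Cre, mixed C57BL/6 and 129/Sv background) given […] daily for 7 days. Dose is drawn from a 1 mg/mL DMSO stock, 10 µL mixed with 30 µL 40% PEG and 60 µL 0.9% NaCl at dosing. Controls get vehicle. Fourth-pair glands are whole-mounted, Carnoy-fixed 3 h and carmine alum-stained overnight. Branching points are counted relative to vehicle, two-tailed t-test.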

In test [4] the test system is Mus musculus. The test is described as follows: Reduction of mammary gland ductal branching in […]/p53-deficient C57BL/6/129/Sv mouse model at 0.1 mg/kg, ip daily for 5 days measured post last dose by immunohistochemistry. Type of test: functional, organism-based. Details: dose 0.1 mg/kg. Put shortly: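 Three-month-old Brca1/p53 conditional mutant mice (mixed C57BL/6 and 129/Sv background) dosed i.p. daily for 5 days, with vehicle controls. Fourth-pair mammary glands are whole-mounted, fixed in Carnoy's 3 h and stained overnight with carmine alum. Ductal branching points are scored against vehicle-treated mice, significance by two-tailed t-test.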

Test [5] in a line: Cytotoxicity against human 2774-C10 cells. Type of test: functional, cell-based.
Test [6] is described as follows: Cytotoxicity against human MSPC1 cells. Type of test: functional, cell-based.
Another test concerns BT-474. Put plainly: Cytotoxicity against human BT474 cells. The class given is functional, cell-based.
Test [7] concerns MCF7. Put plainly: Cytotoxicity against human MCF7 cells overexpressing HER2. Type of test: functional, cell-based.
Test [8] relates to MCF7. Put plainly: Cytotoxicity against human MCF7 cells. Type of test: functional, cell-based.
Test [9] is described as follows: Cytotoxicity against human HOC7 cells. The class given is functional, cell-based.
A further test deals with MDA-MB-231. The test is described as follows: Cytotoxicity against human MDA-MB-231 cells. The class given is functional, cell-based.
For another test, the system named is SK-BR-3. Put plainly: Cytotoxicity against human SK-BR-3 cells. The class given is functional, cell-based.
The next test deals with MDA-MB-468. Put plainly: Cytotoxicity against human MDA-MB-468 cells. Type of test: functional, cell-based.
The nature of test [10]: Cytotoxicity against human HeyA8 cells. The class given is functional, cell-based. The following applies: HEY A8.

In the case of `CC[C@@](C)(OC(C)=O)C(=O)O[C@H]1C(=O)O[C@@H]2C[C@H]3C(C)=CC(=O)[C@@H](O)[C@]3(C)[C@H]3[C@@]4(O)OC[C@]32[C@@H]1[C@@H](C)[C@H]4O`, the EC50 in test [1] is 440 nM; with KB, 70 nM; in the test on DU-145, 70 nM; in the test with A549, 70 nM.
Turning to `CC[C@](C)(OC(C)=O)C(=O)O[C@H]1C(=O)O[C@@H]2C[C@H]3C(C)=C[C@H](O)[C@@H](O)[C@]3(C)[C@H]3[C@@]4(O)OC[C@]32[C@@H]1[C@@H](C)[C@H]4O`, the EC50 came to 670 nM in the test with KB, 830 nM in the test on DU-145 and 3600 nM with A549. In addition, the inhibition of growth at 10 µg/mL in test [2] was less than 50%.
Take `COC(=O)[C@@]12OC[C@]34[C@H]([C@@H](O)[C@@H]1O)[C@@]1(C)CC(=O)C(O)=C(C)[C@@H]1C[C@H]3OC(=O)[C@H](OC(=O)/C=C(\C)C(C)C)[C@@H]24`: the inhibition entry with Mus musculus [3] and in the test on Mus musculus [4] was “Active” each time.
In general, IC50 refers to the concentration needed to halve the response being measured. Low readings indicate higher potency, high ones lower potency. `CC[C@](C)(OC(C)=O)C(=O)O[C@H]1C(=O)O[C@@H]2C[C@H]3C(C)=CC(=O)[C@@H](O)[C@]3(C)[C@H]3[C@@]4(O)OC[C@]32[C@@H]1[C@@H](C)[C@H]4O` [2'-ACETOXY-GLAUCARUBINONE]: the IC50 in [5] was less than 0.01 µg/mL; in test [6] it was less than 0.01 µg/mL; in the test with BT-474, 28.4 µg/mL (≈ 52.9 µM); in the test on MCF7 [7], 0.013 µg/mL (≈ 0.0242 µM); with MCF7 [8], 8.13 µg/mL (≈ 15.2 µM); in test [9] it was less than 0.01 µg/mL. Moreover, the IC50 with MDA-MB-231 is 0.077 µg/mL (≈ 0.144 µM); in the test on SK-BR-3, 0.014 µg/mL (≈ 0.0261 µM); with MDA-MB-468, 0.016 µg/mL (≈ 0.0298 µM); in [10], less than 0.01 µg/mL. Moreover, the EC50 turned out to be 420 nM in test [1], 50 nM in the test with KB, 40 nM in the test with DU-145 and 60 nM in the test on A549.
Take `CCC(C)C(=O)O[C@H]1C(=O)O[C@@H]2C[C@H]3C(C)=CC(=O)[C@@H](O)[C@]3(C)[C@H]3[C@]4(O)OC[C@]32[C@@H]1[C@@H](C)[C@H]4O` (stereo not given in full) [AILANTHINONE]: the EC50 in test [1] amounted to 370 nM; in the test on KB it was 180 nM; with DU-145, 90 nM; with A549, 130 nM.
On to `CCC(C)C(=O)O[C@H]1C(=O)O[C@@H]2C[C@H]3C(C)=C[C@H](O)[C@@H](O)[C@]3(C)[C@H]3[C@@]4(O)OC[C@]32[C@@H]1[C@@H](C)[C@H]4O` (stereo not given in full) [EXCELSIN], for which the results for the EC50 in the test on KB, in the test on DU-145 and in the test with A549 were 4300 nM, 4700 nM and 16000 nM, respectively. Further, the inhibition of growth at 10 µg/mL in [2] is less than 50%.
Consider `CC[C@](C)(O)C(=O)O[C@H]1C(=O)O[C@@H]2C[C@H]3C(C)=CC(=O)[C@@H](O)[C@]3(C)[C@H]3[C@@]4(O)OC[C@]32[C@@H]1[C@@H](C)[C@H]4O` [GLAUCARUBINONE], for which the EC50 worked out at 1240 nM in [1], 440 nM in the test with KB, 470 nM in the test with DU-145 and 880 nM in the test with A549.
The like results for `CC(=O)O[C@H]1C(=O)[C@@]2(C)[C@H]([C@H](OC(=O)c3ccccc3)[C@]3(O)C[C@H](OC(=O)[C@H](O)[C@@H](NC(=O)c4ccccc4)c4ccccc4)C(C)=C1C3(C)C)[C@]1(OC(C)=O)CO[C@@H]1C[C@@H]2O` [PACLITAXEL] were, in that order, greater than 1000 nM, 7 nM, 3 nM and 8 nM.
